According to ChEMBL document CHEMBL5724801, “EUbOPEN Chemogenomics Library - Multiplex” (2024):
Several values for one entry are separate records, joined by “and”; a condition that tells them apart may be missing. Equal values may be shown once.

Test system: HEK-293T
Assay: Multiplex assay against HEK293T
Format: toxicity, cell-based
Conditions: human
Summary of the method: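 Live cells were stained at seeding with Hoechst33342, BioTracker Green Microtubule Cytoskeleton Dye, MitoTracker Red and Annexin V Alexa Fluor 680, then imaged on a CQ1 microscope at 37°C and 5% CO2 after compound addition. CellPathfinder machine-learning gating split cells into Hoechst high-intensity objects or normal cells. Normal cells were split into healthy, pyknosed or fragmented nuclei, and pyknosed cells into mitotic or apoptotic. Tubulin, mitochondrial-mass and membrane-permeability phenotypes are per cents of healthy-nucleus cells.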

[1] = 12 h, 1 µM, compound concentration 1 uM
[2] = 12 h, 10 µM, compound concentration 10 uM
[3] = 24 h, 1 µM, compound concentration 1 uM
[4] = 24 h, 10 µM, compound concentration 10 uM
[5] = 48 h, 1 µM, compound concentration 1 uM
[6] = 48 h, 10 µM, compound concentration 10 uM

SMILES: CSc1nc(NC2CCCC2)c([N+](=O)[O-])c(NC2CCCC2)n1 [GS-39783]
- Population Apoptotic (%) [1]: 45% and 40%
- Population Fragmented Nuclei (%) [1]: 11% and 3%
- Population Healthy Nuclei (%) [1]: 74% and 85%
- Population Hoechst High Intensity Objects (%) [1]: 8% and 4%
- Population Membrane Permeable-Phenotype (%) [1]: 0%
- Population Mitochondria Different-Phenotype (%) [1]: 41% and 68%
- Population Mitotic Cells (%) [1]: 54% and 59%
- Population Normal (%) [1]: 91% and 95%
- Population Pyknosed Nuclei (%) [1]: 14% and 11%
- Population Tubulin-Different-Phenotype (%) [1]: 30% and 27%
- Total Cell Count [1]: 346 and 301
- Population Apoptotic (%) [2]: 29% and 40%
- Population Fragmented Nuclei (%) [2]: 6% and 5%
- Population Healthy Nuclei (%) [2]: 81% and 84%
- Population Hoechst High Intensity Objects (%) [2]: 6% and 5%
- Population Membrane Permeable-Phenotype (%) [2]: 0%
- Population Mitochondria Different-Phenotype (%) [2]: 50% and 68%
- Population Mitotic Cells (%) [2]: 70% and 60%
- Population Normal (%) [2]: 93% and 94%
- Population Pyknosed Nuclei (%) [2]: 12% and 10%
- Population Tubulin-Different-Phenotype (%) [2]: 40% and 29%
- Total Cell Count [2]: 449 and 406
- Population Apoptotic (%) [3]: 30% and 38%
- Population Fragmented Nuclei (%) [3]: 12% and 7%
- Population Healthy Nuclei (%) [3]: 76% and 84%
- Population Hoechst High Intensity Objects (%) [3]: 7% and 8%
- Population Membrane Permeable-Phenotype (%) [3]: 0%
- Population Mitochondria Different-Phenotype (%) [3]: 25% and 51%
- Population Mitotic Cells (%) [3]: 69% and 61%
- Population Normal (%) [3]: 92% and 91%
- Population Pyknosed Nuclei (%) [3]: 11% and 7%
- Population Tubulin-Different-Phenotype (%) [3]: 19%
- Total Cell Count [3]: 492 and 360
- Population Apoptotic (%) [4]: 27% and 37%
- Population Fragmented Nuclei (%) [4]: 11% and 8%
- Population Healthy Nuclei (%) [4]: 78% and 83%
- Population Hoechst High Intensity Objects (%) [4]: 5% and 6%
- Population Membrane Permeable-Phenotype (%) [4]: 1% and 0%
- Population Mitochondria Different-Phenotype (%) [4]: 30% and 52%
- Population Mitotic Cells (%) [4]: 72% and 62%
- Population Normal (%) [4]: 94% and 93%
- Population Pyknosed Nuclei (%) [4]: 10% and 7%
- Population Tubulin-Different-Phenotype (%) [4]: 30% and 28%
- Total Cell Count [4]: 553 and 474
- Population Apoptotic (%) [5]: 35% and 30%
- Population Fragmented Nuclei (%) [5]: 15% and 13%
- Population Healthy Nuclei (%) [5]: 74% and 77%
- Population Hoechst High Intensity Objects (%) [5]: 3% and 6%
- Population Membrane Permeable-Phenotype (%) [5]: 1% and 0%
- Population Mitochondria Different-Phenotype (%) [5]: 22% and 32%
- Population Mitotic Cells (%) [5]: 64% and 69%
- Population Normal (%) [5]: 96% and 93%
- Population Pyknosed Nuclei (%) [5]: 9% and 8%
- Population Tubulin-Different-Phenotype (%) [5]: 22% and 24%
- Total Cell Count [5]: 775 and 505
- Population Apoptotic (%) [6]: 17% and 30%
- Population Fragmented Nuclei (%) [6]: 14% and 13%
- Population Healthy Nuclei (%) [6]: 78% and 77%
- Population Hoechst High Intensity Objects (%) [6]: 3% and 5%
- Population Membrane Permeable-Phenotype (%) [6]: 1% and 0%
- Population Mitochondria Different-Phenotype (%) [6]: 27% and 35%
- Population Mitotic Cells (%) [6]: 82% and 69%
- Population Normal (%) [6]: 96% and 94%
- Population Pyknosed Nuclei (%) [6]: 7% and 8%
- Population Tubulin-Different-Phenotype (%) [6]: 21%
- Total Cell Count [6]: 856 and 647

SMILES: CC(C)c1noc(N2CCC(COc3ccc(-c4ccc(S(C)(=O)=O)cc4)nc3)CC2)n1 [GSK-1292263]
- Population Apoptotic (%) [1]: 37% and 25%
- Population Fragmented Nuclei (%) [1]: 8% and 6%
- Population Healthy Nuclei (%) [1]: 78% and 86%
- Population Hoechst High Intensity Objects (%) [1]: 5% and 6%
- Population Membrane Permeable-Phenotype (%) [1]: 0%
- Population Mitochondria Different-Phenotype (%) [1]: 42% and 53%
- Population Mitotic Cells (%) [1]: 62% and 74%
- Population Normal (%) [1]: 94% and 93%
- Population Pyknosed Nuclei (%) [1]: 12% and 7%
- Population Tubulin-Different-Phenotype (%) [1]: 32% and 13%
- Total Cell Count [1]: 440 and 522
- Population Apoptotic (%) [2]: 50% and 43%
- Population Fragmented Nuclei (%) [2]: 6% and 7%
- Population Healthy Nuclei (%) [2]: 71% and 78%
- Population Hoechst High Intensity Objects (%) [2]: 13% and 16%
- Population Membrane Permeable-Phenotype (%) [2]: 0%
- Population Mitochondria Different-Phenotype (%) [2]: 69% and 77%
- Population Mitotic Cells (%) [2]: 50% and 56%
- Population Normal (%) [2]: 86% and 83%
- Population Pyknosed Nuclei (%) [2]: 22% and 13%
- Population Tubulin-Different-Phenotype (%) [2]: 55% and 40%
- Total Cell Count [2]: 311 and 279
- Population Apoptotic (%) [3]: 23% and 25%
- Population Fragmented Nuclei (%) [3]: 8% and 7%
- Population Healthy Nuclei (%) [3]: 78% and 82%
- Population Hoechst High Intensity Objects (%) [3]: 5% and 3%
- Population Membrane Permeable-Phenotype (%) [3]: 0%
- Population Mitochondria Different-Phenotype (%) [3]: 27% and 29%
- Population Mitotic Cells (%) [3]: 76% and 74%
- Population Normal (%) [3]: 94% and 96%
- Population Pyknosed Nuclei (%) [3]: 12% and 9%
- Population Tubulin-Different-Phenotype (%) [3]: 25% and 9%
- Total Cell Count [3]: 545 and 608
- Population Apoptotic (%) [4]: 64% and 46%
- Population Fragmented Nuclei (%) [4]: 8% and 11%
- Population Healthy Nuclei (%) [4]: 79% and 74%
- Population Hoechst High Intensity Objects (%) [4]: 8% and 10%
- Population Membrane Permeable-Phenotype (%) [4]: 0%
- Population Mitochondria Different-Phenotype (%) [4]: 58% and 59%
- Population Mitotic Cells (%) [4]: 35% and 53%
- Population Normal (%) [4]: 91% and 89%
- Population Pyknosed Nuclei (%) [4]: 12% and 13%
- Population Tubulin-Different-Phenotype (%) [4]: 49% and 28%
- Total Cell Count [4]: 384 and 354
- Population Apoptotic (%) [5]: 22% and 23%
- Population Fragmented Nuclei (%) [5]: 10%
- Population Healthy Nuclei (%) [5]: 81% and 83%
- Population Hoechst High Intensity Objects (%) [5]: 3% and 1%
- Population Membrane Permeable-Phenotype (%) [5]: 1%
- Population Mitochondria Different-Phenotype (%) [5]: 23% and 14%
- Population Mitotic Cells (%) [5]: 77% and 76%
- Population Normal (%) [5]: 96% and 98%
- Population Pyknosed Nuclei (%) [5]: 8% and 5%
- Population Tubulin-Different-Phenotype (%) [5]: 14% and 10%
- Total Cell Count [5]: 865 and 882
- Population Apoptotic (%) [6]: 32% and 30%
- Population Fragmented Nuclei (%) [6]: 10% and 13%
- Population Healthy Nuclei (%) [6]: 79% and 78%
- Population Hoechst High Intensity Objects (%) [6]: 10% and 5%
- Population Membrane Permeable-Phenotype (%) [6]: 0%
- Population Mitochondria Different-Phenotype (%) [6]: 50% and 37%
- Population Mitotic Cells (%) [6]: 67% and 69%
- Population Normal (%) [6]: 89% and 94%
- Population Pyknosed Nuclei (%) [6]: 9% and 8%
- Population Tubulin-Different-Phenotype (%) [6]: 28% and 18%
- Total Cell Count [6]: 506 and 595
